Screening data as filed in PubChem.
Shown are actives, neighbours in structure and some others; about 4% of the full set was active somewhere.
Granule exo inh: LAMP-1 surface exposure blockers, TALL-104 cells – cell-based, flow cytometry, MLPCN library, primary screen; inhibition, % at 10 µM; TALL-104 LAMP-1 surface exposure; cells stimulated with thapsigargin and PMA; 360,000 compounds, 0.66% hits;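 active = inhibition above about 55%, limit read from the data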
XBP1 UPR activ: activators of adaptive XBP1 UPR arm, primary screen, cell-based, CHO-XBP1 luciferase reporter, luminescence, uHTS. AID 463104, 2010. activation, % at 20 µM. IRE1-XBP1 UPR activation; percent of tunicamycin response, DMSO as zero. 330,000 compounds, 0.33% hits;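 active = versus positive control, 20 µM dose yields 30% or more activation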;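 also: 100% = tunicamycin at 10 µg/mL and 0% = DMSO only wells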
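Assay system: CHO-XBP1 luciferase reporter cells; Schedule: 6 h treatment, 37 °C; Detection: glow luminescence from Steady-Glo reagent; Benchmarks: high control tunicamycin 10 µg/mL final, low control DMSO vehicle only.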
ABHD5-PLIN5 inh: ABHD5-PLIN5 interaction inhibitors, primary screen, cell lysate, split luciferase complementation, luminescence; Split G. princeps luciferase complementation, 4 h; AID 602281, 2012; 360,000 compounds, 0.78% hits; Perilipin-5 (Homo sapiens) + 1-acylglycerol-3-phosphate O-acyltransferase ABHD5 (Homo …; inhibition, % at 4 µM;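 active = inhibition above the mean inhibition across every tested compound plus 3 SD, cut at about 22% in these data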;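 also: 0% = DMSO only wells and the 100% control is not disclosed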
Target sequence (Q00G26 whole entry, looked up): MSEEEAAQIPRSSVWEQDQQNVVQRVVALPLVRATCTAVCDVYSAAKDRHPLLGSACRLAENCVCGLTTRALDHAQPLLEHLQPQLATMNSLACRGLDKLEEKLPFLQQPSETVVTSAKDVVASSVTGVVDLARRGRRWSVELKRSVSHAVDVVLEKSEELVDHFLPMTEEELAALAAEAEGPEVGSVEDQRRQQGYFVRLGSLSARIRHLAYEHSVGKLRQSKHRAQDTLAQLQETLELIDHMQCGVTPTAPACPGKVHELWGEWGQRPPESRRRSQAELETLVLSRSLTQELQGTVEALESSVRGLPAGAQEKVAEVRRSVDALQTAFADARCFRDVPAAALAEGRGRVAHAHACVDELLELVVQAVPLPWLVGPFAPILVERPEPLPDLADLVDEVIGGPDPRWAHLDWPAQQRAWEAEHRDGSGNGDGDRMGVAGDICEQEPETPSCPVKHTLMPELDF
Target sequence (Q8WTS1 whole entry, looked up): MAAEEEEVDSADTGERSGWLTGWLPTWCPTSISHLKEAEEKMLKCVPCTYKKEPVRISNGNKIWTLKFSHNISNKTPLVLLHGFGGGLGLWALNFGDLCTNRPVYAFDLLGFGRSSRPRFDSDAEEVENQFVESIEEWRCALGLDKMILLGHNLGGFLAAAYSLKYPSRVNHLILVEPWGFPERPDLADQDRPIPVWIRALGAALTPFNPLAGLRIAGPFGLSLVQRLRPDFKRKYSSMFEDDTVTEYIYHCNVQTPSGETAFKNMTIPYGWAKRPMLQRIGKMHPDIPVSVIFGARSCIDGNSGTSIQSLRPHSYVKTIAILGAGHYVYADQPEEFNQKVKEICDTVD
Mdm2-MdmX inh: inhibitors of human Mdm2-MdmX association, primary screen, cell-based, luminescence, split luciferase, SaOS-2, uHTS; Protein Mdm4 (Homo sapiens) + E3 ubiquitin-protein ligase Mdm2 (Homo sapiens), …; SaOS-2 split-luciferase Mdm2/MdmX complementation; inhibition, % at 8 µM; 330,000 compounds, 3% hits; AID 485346, 2010;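 active = inhibition of at least 50% at 8 µM in the primary screen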
UPR CHOP act: activators of apoptotic CHOP UPR arm, primary screen, cell-based, CHO-CHOP luciferase reporter, luminescence, uHTS; UPR activation; percent of tunicamycin response over DMSO baseline; activation, % at 10 µM; 330,000 compounds, 0.34% hits; AID 449763, 2010;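 active = at 10 µM dose, activation of 40% or more, normalized to positive control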;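 also: 100% = tunicamycin at 10 µg/mL and 0% = DMSO alone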
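System: CHO-CHOP luciferase reporter cell line | Buffer or medium: F12 medium containing 10% fetal bovine serum | Doses: One dose, 10 µM in 0.5% DMSO | Times: 6 h compound exposure at 37 °C after overnight seeding | Signal: Luciferase luminescence | Read-out: % activation vs tunicamycin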
UPR CHOP confirm: activators of apoptotic CHOP UPR arm, confirmation, cell-based, CHO-CHOP luciferase reporter, single concentration. shares compounds with UPR CHOP act. CHO-CHOP cells, CHOP-luciferase reporter luminescence; percent of tunicamycin response, DMSO as zero. activation, % at 10 µM. 1,000 compounds, 64% hits; in the data active = activation above about 33%;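 also: 0% = DMSO wells and 100% = tunicamycin 10 µg/mL wells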
UPR XBP1 confirm: IRE1-XBP1 UPR arm activators, confirmation, cell-based, CHO-XBP1 luciferase reporter, luminescence, single concentration | shares compounds with XBP1 UPR activ | activation, % at 20 µM | 1,000 compounds, 63% hits | AID 485299, 2010;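 active = reporter signal at least 30% of the positive control's activation in two or more of four replicate wells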;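 also: plate controls were DMSO negative control for no effect and tunicamycin 10 µg/mL positive control for full effect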
An asterisk follows results filed as active; / = not tested or not shown.

SMILES	Granule exo inh	XBP1 UPR activ	ABHD5-PLIN5 inh	Mdm2-MdmX inh	UPR CHOP act	UPR CHOP confirm	others
COc1ccc(N(CC(=O)Nc2c(C)n(C)n(-c3ccccc3)c2=O)S(=O)(=O)c2ccccc2)cc1OC	3	90*	-4	-2	1	/	UPR XBP1 confirm=1
Cc1ccc2nc(C3CCCN(C(=S)Nc4ccccc4C)C3)[nH]c2c1 (centres undefined)	0	-3	-4	21	-1	/
CCOC(=O)c1ccc(-c2ccc(/C=N/NC(=O)CN(c3cccc(C)c3)S(C)(=O)=O)o2)cc1	-2	115*	2	40	55*	50*	UPR XBP1 confirm=48*
COc1cc2nc(SCc3ccc(F)cc3)n(Cc3cccs3)c(=N)c2cc1OC	-1	-2	-1	42	0	/
COc1ccc(C2C3=C(CC(c4ccco4)CC3=O)Nc3ccccc3N2C(C)=O)cc1 (centres undefined)	0	-3	11	-12	2	/
O=C(Nc1cccc(-c2nc3cccnc3s2)c1)C1c2ccccc2Oc2ccccc21	1	440*	4	28	281*	75*	UPR XBP1 confirm=466*
O=C(Nc1ccc2c(c1)OCCO2)C(c1ccncc1)n1c(=O)c(-c2ccco2)nc2ccccc21 (centres undefined)	-3	/	11	/	/	/
Oc1ccc(/C=N/N=C/c2ccc(O)c(O)c2)cc1O	4	28	-2	-5	67*	9
C[C@@H]1CC[C@]2(C(=O)O[C@@H]3O[C@H](CO)[C@@H](O)[C@H](O)[C@H]3O)CC[C@]3(C)C(=CCC4[C@@]5(C)CC[C@H](O[C@@H]6OC[C@H](O)[C@H](O[C@@H]7O[C@H](CO)[C@@H](O)[C@H](O)[C@H]7O)[C@H]6O)C(C)(C)C5CC[C@]43C)C2[C@]1(C)O (some centres undefined)	1	0	2	-23	1	/
O=C(O)c1ccc(NC2=C/C(=N/S(=O)(=O)c3cccs3)c3ccccc3C2=O)cc1	35	/	-12	/	/	/
CCSc1nsc(NC(=O)Nc2ccccc2F)n1	16	-3	-17	-49	8	/
Cc1ccc(CNC(=O)c2ccc(N3CCC4(CC3)CC(c3ccccc3)=NO4)c(NC(=O)c3ccccc3)c2)cc1	-6	-2	1	21	0	/
Cc1ccc(NC(=O)c2cc(S(=O)(=O)N(C)C)ccc2N2CCCC2)cc1S(=O)(=O)N(C)C	9	53*	5	27	11	/	UPR XBP1 confirm=67*
C[C@@H](NC(=O)c1coc(=O)c(Br)c1)c1ccccc1	6	-9	-7	42	115*	97*
CN1CCN(c2ccc(NC(=O)c3cc([N+](=O)[O-])ccc3N3CCOCC3)cc2)CC1	2	-2	7	18	2	/
COc1cc(C)c(C(=O)CSc2nnc(CNC(=O)c3ccco3)n2C)cc1C	-4	4	4	-9	0	/
C=CCn1nc([N+](=O)[O-])nc1Sc1cccc2cccnc12	2	14	-8	33	168*	230*
C/C(CCC12CC3CC(CC(C3)C1)C2)=N\NC(N)=S	-4	83*	-6	31	220*	96*	UPR XBP1 confirm=63*
COC(=O)C1=C(C)N(c2ccc(F)c(Cl)c2)C(=O)C1	-2	0	2	10	4	/
Cc1ccc(-n2nnnc2CNC(=O)C2CC(=O)N(c3ccc(F)cc3)C2)cc1C (centres undefined)	-4	0	5	-3	1	/
CCCN1Cc2cccc(C(=O)Nc3ccc(-c4nc5ccccc5[nH]4)cc3)c2C1=O	44	38*	-2	41	42*	41*	UPR XBP1 confirm=29
CC(=O)c1ccc(Nc2nc(=O)c3cccnc3s2)cc1	1	4	5	5	1	/
